From PubChem
Most compounds without a hit are left out; they make up all but 2.8% or so of the library.
m-calpain inh: inhibitors of pig calpain II, primary screen, biochemical, fluorogenic peptide substrate, 1536-well; purified calpain II, 30 min; inhibition, % at 16 µM; 0.37% of 220,000 active; AID 1236, 2008;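 active means inhibition above about 50%, limit read from the data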
Arbovirus inh: antivirals against arbovirus infection, primary screen, cell-based, full library, 10K replicate subset | arbovirus infection cell-based antiviral screen | AID 1251, 2008 | 0.37% of 200,000 active | inhibition, % at 10 µM; in the data active means inhibition above about 30%
Mcl1 Noxa PPI: Mcl-1/Noxa binding inhibitors, primary screen, biochemical, TR-FRET, 1536-well. 1.5% of 220,000 active. AID 1022, 2008. TR-FRET Mcl-1/Noxa peptide binding, 2 h. inhibition, % at 21.7 µM;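 active means compounds that cut the protein-peptide binding signal by more than 50% relative to plate controls in a single-dose test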;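 further: His-tagged Mcl-1 with rhodamine Noxa BH3 peptide and terbium anti-His antibody; 0% = Mcl-1 plus Noxa peptide wells and 100% = peptide-only wells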
Target sequence (Q07820 whole entry, looked up): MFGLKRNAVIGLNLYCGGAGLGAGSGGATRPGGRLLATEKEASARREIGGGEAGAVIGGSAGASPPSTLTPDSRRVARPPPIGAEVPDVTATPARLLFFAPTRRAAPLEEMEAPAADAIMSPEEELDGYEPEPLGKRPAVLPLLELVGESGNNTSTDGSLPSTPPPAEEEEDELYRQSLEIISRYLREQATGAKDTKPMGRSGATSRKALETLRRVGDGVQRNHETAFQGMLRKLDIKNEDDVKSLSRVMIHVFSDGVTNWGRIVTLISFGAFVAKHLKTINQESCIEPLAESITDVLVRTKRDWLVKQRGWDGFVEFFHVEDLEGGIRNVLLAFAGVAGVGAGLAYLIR
Mcl-1 Bim block: inhibitors of Bim peptide binding to Mcl-1, primary screen, biochemical, bead-based flow cytometry, multiplex. Induced myeloid leukemia cell differentiation protein Mcl-1 (Homo sapiens), Q07820. Bim peptide-Mcl-1 binding. inhibition, % at 10 µM. 0.1% of 190,000 active. AID 1009, 2008; in the data active means inhibition above about 40%;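 further: 0% = no compound tracer wells and 100% = peptide blocker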
Mcl1 Bid PPI: Mcl-1/Bid binding inhibitors, primary screen, biochemical, TR-FRET, 1536-well | TR-FRET Mcl-1/Bid-Dy647 peptide binding | 0.97% of 220,000 active | Induced myeloid leukemia cell differentiation protein Mcl-1 (Homo sapiens), Q07820 | inhibition, % at 21.7 µM;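 active means compounds that cut the binding signal by more than half at the single screening dose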;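 further: His-tagged Mcl-1 with europium anti-His antibody binding Bid BH3 peptide; 0% = Mcl-1 plus peptide wells and 100% = peptide-only wells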
Biofilm kill mix: clotrimazole potentiators killing C. albicans biofilm, primary screen, 4-compound mixtures; 0.02% of 120,000 active; inhibition, % at 7.6 µM; C. albicans biofilm persisters + clotrimazole, fluorescence viability; primary screen in compound mixtures of four per well;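 further: compounds exposed to preformed 24 h biofilms for 48 h; 0% = untreated biofilm control and 100% = clotrimazole plus chlorhexidine kill blank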
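Test system: C. albicans CAF4-2 wild-type biofilms; buffer or medium: RPMI/MOPS medium, pH 7.0; schedule: 24 h biofilm formation, then 48 h compound exposure, 37 °C; detection: Alamar Blue fluorescence; measure: percent inhibition of biofilm viability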
Starred values were filed as active, the others as inactive; nt = no result given.

SMILES	m-calpain inh	Arbovirus inh	Mcl1 Noxa PPI	Mcl-1 Bim block	Mcl1 Bid PPI	Biofilm kill mix
CCCN=Cc1ccc(O)cc1	29.7	6.4	0.9	2.0	-24.5	12.0
O=C(Nc1cc(C(F)(F)F)ccc1N1CCOCC1)c1ccc2ccccc2n1	9.3	-0.9	67.7*	-6.0	-21.4	nt
Cc1occc1-c1nnc(SCC(=O)N2CCCCC2)o1	3.7	1.7	8.4	0.0	-31.7	14.2
c1coc(-c2nc3ccccc3nc2-c2ccco2)c1	-324.7	11.6	84.8*	9.0	-39.0	nt
Cc1ccc(-c2cc(-c3ccco3)c(C#N)c(=O)[nH]2)cc1	-329.0	nt	68.0*	nt	-32.0	26.5
O=C(O)c1cnc(-c2ccccc2)nc1Sc1ccc(Cl)cc1	25.3	65.6*	20.3	-1.0	12.8	nt
Cc1c(CCC(=O)O)c(=O)oc2c(C)c(OCc3cc4c(cc3Cl)OCO4)ccc12	9.0	nt	58.1*	nt	-30.7	19.3
COc1ccc2cc(-c3[nH]ncc3CN3CCCN(c4ccccc4)CC3)ccc2c1	-25.6	-24.4	22.5	-2.0	-30.8	8.8
O=C(O)c1ccc(OCC(F)(F)F)nc1	12.1	nt	-9.5	nt	-8.9	11.5
COC(=O)c1cc(NS(=O)(=O)c2ccc(C(C)C)cc2)ccc1N1CCOCC1	12.9	nt	6.6	nt	-17.3	23.2
COc1ccc(N2C(=O)C3[C@@H](C2=O)C2(Cl)C(Cl)=C(Cl)C3(Cl)C2(OC)OC)cc1 (stereo partly drawn)	8.3	1.9	4.9	-1.0	3.0	22.3
C=CCNCCCOc1ccc(Cl)cc1C(C)(C)C	-12.5	-43.3	27.6	2.0	32.5	9.4
CCc1ccc(NC(=O)c2c(C(=O)Nc3ccccc3)sc3nc(C)cc(=O)n23)cc1	-46.9	-0.2	4.5	-1.0	-40.9	3.2
CC(=O)N(C)c1ccc(NC(=O)Nc2ccc(C)cc2)cc1	51.4*	-1.1	7.4	0.0	-16.3	14.9
Cc1ccc2c(c1)C(c1ccccc1)CC(=O)O2 (stereo not drawn)	-3.7	nt	20.7	nt	-5.1	10.8
CC(C)Nc1nc(Oc2ccc(=O)n(-c3ccccc3)n2)nc(N(C)C)n1	15.7	nt	15.2	nt	0.4	8.5
CC(C)(C)NC(=O)c1ccc(Sc2ccccc2)c([N+](=O)[O-])c1	54.1*	-2.9	-4.7	0.0	-16.1	nt
COc1cc(OC)cc(C(=O)Nc2ccc3c(c2)COC3=O)c1	59.7*	-4.6	7.7	-2.0	1.3	nt
Cc1ccccc1C(=O)NC(CC(C)C)C(=O)OCC(=O)c1c(N)n(C)c(=O)n(C)c1=O (stereo not drawn)	-18.4	5.2	6.0	0.0	-39.9	8.8
Oc1ccc(Cl)cc1-c1cc(-c2ccccc2)n[nH]1	-5.3	32.8*	17.2	-1.0	-1.3	nt
CCc1ccc(OCc2n[nH]c(=S)n2Cc2ccccc2)cc1	53.8*	3.5	-1.1	-7.0	-23.9	20.4
COC/C=C/C1=CC2=CC(=O)C(C)(OC(=O)c3ccco3)C(=O)C2=CO1 (stereo not drawn)	-52.8	nt	92.7*	nt	-18.3	12.7
COc1cc(/C=C2\SC(=S)N(C(Cc3ccccc3)C(=O)O)C2=O)ccc1O (stereo not drawn)	13.0	nt	18.7	nt	55.5*	6.1
O=C1c2ccccc2C(=O)c2c1ccc1c(=O)n(-c3ccccc3)[nH]c21	1.7	-19.5	22.4	-2.0	-71.0	16.3
O=C(NCc1ccccc1)c1ccc2c(=O)n(CC3CCCO3)c(=S)[nH]c2c1 (stereo not drawn)	22.3	1.2	3.6	-2.0	-44.3	nt
O=C(N/N=C/c1ccco1)c1ccc(N2CCCC2=O)cc1	-6.5	0.0	7.6	-1.0	93.4*	15.8
COCCNC(=S)N1CCN(S(C)(=O)=O)CC1	27.0	0.6	5.0	1.0	-38.7	27.8
O=C(N/N=C\c1cc([N+](=O)[O-])ccc1N1CCCC1)c1ccccn1	6.7	6.8	9.8	0.0	-21.8	14.6
C=CS(=O)(=O)c1sc(Cl)c(N2CCOCC2)c1[N+](=O)[O-]	25.7	-1.7	67.4*	8.0	69.1*	4.9
